Measured values reported in ChEMBL document CHEMBL2321836, “Discovery of novel Trypanosoma brucei phosphodiesterase B1 inhibitors by virtual screening against the unliganded TbrPDEB1 crystal structure” (J Med Chem, 2013).

Experiments:
[1] = molecular target: T1, Class 1 phosphodiesterase PDEB1 (Trypanosoma brucei, UniProt Q8WQX9); experiment: Inhibition of Trypanosoma brucei full length PDEB1 expressed in insect SF21 cells using cAMP as substrate by scintillation proximity assay
T1 sequence (Q8WQX9 whole entry): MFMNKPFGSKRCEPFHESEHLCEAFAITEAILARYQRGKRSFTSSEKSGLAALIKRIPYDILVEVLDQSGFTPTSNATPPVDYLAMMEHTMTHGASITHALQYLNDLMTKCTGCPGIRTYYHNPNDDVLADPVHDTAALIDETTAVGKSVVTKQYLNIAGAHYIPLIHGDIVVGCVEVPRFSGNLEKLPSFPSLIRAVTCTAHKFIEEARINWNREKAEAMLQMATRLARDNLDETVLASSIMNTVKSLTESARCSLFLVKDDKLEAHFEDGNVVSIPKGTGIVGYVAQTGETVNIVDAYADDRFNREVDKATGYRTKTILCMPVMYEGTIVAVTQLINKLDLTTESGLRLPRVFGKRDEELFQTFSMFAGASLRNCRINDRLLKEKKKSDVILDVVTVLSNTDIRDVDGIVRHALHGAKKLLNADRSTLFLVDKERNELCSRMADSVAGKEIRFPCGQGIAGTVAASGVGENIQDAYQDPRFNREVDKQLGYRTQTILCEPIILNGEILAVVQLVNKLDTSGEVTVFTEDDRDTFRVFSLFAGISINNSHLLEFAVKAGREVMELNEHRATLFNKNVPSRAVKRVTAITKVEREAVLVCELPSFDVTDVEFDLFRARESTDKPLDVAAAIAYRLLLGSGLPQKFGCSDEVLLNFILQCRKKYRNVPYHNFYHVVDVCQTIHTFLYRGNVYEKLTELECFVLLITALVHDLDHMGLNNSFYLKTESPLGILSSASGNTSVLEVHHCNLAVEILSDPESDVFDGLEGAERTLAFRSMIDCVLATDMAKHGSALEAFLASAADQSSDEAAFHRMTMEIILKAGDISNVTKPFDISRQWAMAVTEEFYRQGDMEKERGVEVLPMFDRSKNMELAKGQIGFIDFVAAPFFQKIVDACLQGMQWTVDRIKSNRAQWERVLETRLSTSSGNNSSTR
In short: (§1)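 Full-length enzyme harvested by sonication of supernatants of overexpressing Sf21 cells. Scintillation proximity assay with 0.5 μM cAMP substrate. Enzyme level set so that <20% of cAMP was consumed. Blanks used denatured protein. Run in at least duplicate.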

[2] = molecular target: 3',5'-cyclic-AMP phosphodiesterase 4B (Homo sapiens, UniProt Q07343); experiment: Inhibition of human full length PDE4B expressed in insect SF21 cells using cAMP as substrate by scintillation proximity assay
Chain of 3',5'-cyclic-AMP phosphodiesterase 4B (Q07343 whole entry): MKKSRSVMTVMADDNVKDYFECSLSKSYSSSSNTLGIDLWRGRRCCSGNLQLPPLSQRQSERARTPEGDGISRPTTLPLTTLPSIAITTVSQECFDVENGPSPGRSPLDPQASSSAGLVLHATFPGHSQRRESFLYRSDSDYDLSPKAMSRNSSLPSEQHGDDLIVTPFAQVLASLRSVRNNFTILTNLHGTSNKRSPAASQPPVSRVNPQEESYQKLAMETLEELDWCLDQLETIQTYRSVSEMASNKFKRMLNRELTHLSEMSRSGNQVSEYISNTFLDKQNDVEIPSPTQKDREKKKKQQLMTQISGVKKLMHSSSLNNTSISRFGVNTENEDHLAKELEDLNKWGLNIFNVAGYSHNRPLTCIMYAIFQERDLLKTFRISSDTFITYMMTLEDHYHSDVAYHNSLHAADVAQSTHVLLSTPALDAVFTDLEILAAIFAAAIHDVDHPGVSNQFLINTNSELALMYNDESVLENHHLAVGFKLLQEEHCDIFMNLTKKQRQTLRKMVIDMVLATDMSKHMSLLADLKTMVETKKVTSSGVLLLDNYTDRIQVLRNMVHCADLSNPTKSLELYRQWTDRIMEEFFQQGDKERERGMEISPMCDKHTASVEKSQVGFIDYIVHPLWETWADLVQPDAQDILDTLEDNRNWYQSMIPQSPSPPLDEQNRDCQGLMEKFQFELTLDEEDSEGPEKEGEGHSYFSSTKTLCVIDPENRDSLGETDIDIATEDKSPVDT
In short: as §1, with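 “duplicate. IC50 obtained by a one-site competitive binding fit, with curves assumed to plateau at 100% inhibition.” for “duplicate.”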

[3] = Selectivity ratio of IC50 for Trypanosoma brucei PDEB1 to IC50 for human PDE4B

IC50 [1] [µM]	IC50 [2] [µM]	Ratio IC50 [3]	SMILES
13	5	–	Cc1cc(SCC(=O)c2ccc(O)c(O)c2)n2nc(C)c(-c3ccccc3)c2n1
41	16	2.6	O=C1c2cccc3cccc(c23)C(=O)N1CCCC(=O)N(Cc1ccco1)C1CC1
12	14	–	O=C(CCCSc1ncnc2sc(-c3ccccc3)cc12)N1CCOCC1
75	68	–	O=C(NCc1ccc(Cn2cncn2)cc1)c1ccc2[nH]c3c(c2c1)CCCC3
54	15	3.6	O=C(CCc1nc2ccccc2n(CCc2ccccc2)c1=O)N1CCCCC1

SMILES	IC50 [1] [µM]	IC50 [2] [µM]	Ratio IC50 [3]
CCCn1c(=O)n(C)c(=O)c2c(SCC(=O)c3ccc(Cl)cc3)nc(CC(C)C)nc21	10	26	0.4
